Results on 15 molecules are retold here after ChEMBL document CHEMBL1127799, “Derivatives of a novel cyclopeptolide. 1. Synthesis, antifungal activity, and structure-activity relationships” (1994).

Converted amounts (≈) assume the structure as drawn.

Assay type in all cases: functional
The subject of assay [1] is Meyerozyma guilliermondii. Kind of assay: Tested for minimum inhibitory concentration against Candida guilliermondii 80 (C.g) at pH of 6.5. The method in brief: (§1)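 Broth microdilution in malt extract broth, initial pH 4.5 or 6.5, with 1×10^3 CFU per 0.2 mL well of thawed stored cultures. Compound stocks were made in 5% DMSO/0.2% Tween 80 and diluted to final 0.05–100 μg/mL. Plates were incubated 48 h at 30 °C and read macroscopically. MIC was the lowest concentration with no detectable growth. Vehicle-only wells served as controls.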

Assay [2] concerns Pichia kudriavzevii. As to the kind of experiment: Tested for minimum inhibitory concentration against Candida krusei 132 (C.k) at pH of 4.5. The method in brief:
as §1

The subject of assay [3] is Pichia kudriavzevii. Kind of assay: Tested for minimum inhibitory concentration against Candida krusei 132 (C.k) at pH of 6.5. In short, it runs like this: as §1
For assay [4], the system named is Candida tropicalis. Kind of assay: Tested for minimum inhibitory concentration against Candida tropicalis 43 (C.t) at pH of 4.5. In short, it runs like this: as §1
Assay [5] relates to Candida albicans. As to the kind of experiment: Tested for minimum inhibitory concentration against Candida albicans 124 (Candida albicans) at pH of 6.5. In short, it runs like this:
as §1

In assay [6] the test system is Meyerozyma guilliermondii. Kind of assay: Tested for minimum inhibitory concentration against Candida guilliermondii 80 (C.g) at pH of 4.5. The method in brief: as §1
Assay [7] deals with Candida albicans. Kind of assay: Tested for minimum inhibitory concentration against Candida albicans 124 (Candida albicans) at pH of 4.5. In short, it runs like this: as §1
The subject of assay [8] is Candida tropicalis. Kind of assay: Tested for minimum inhibitory concentration against Candida tropicalis 43 (C.t) at pH of 6.5. In short, it runs like this:
as §1

Consider `CC[C@@H](C)[C@H]1C(=O)NCC(=O)N(C)[C@@H](C(C)C)C(=O)N[C@@H](Cc2ccc(OC)cc2)C(=O)O[C@H](C)C(=O)N2CCCC[C@H]2C(=O)N(C)[C@@H](C(C)C)C(=O)N[C@@H](C(C)C)C(=O)N(C)[C@@H](CC(=O)NC[Si](C)(C)C)C(=O)N(C)[C@@H]([C@@H](C)CC)C(=O)N1C`, for which the MIC (in assay [1]; against Pichia kudriavzevii [2]; against Pichia kudriavzevii [3]; in the assay on Candida tropicalis [4]; against Candida albicans [5]; in assay [6]) was more than 100 µg/mL in each case. Besides, the MIC against Candida albicans [7] and against Candida tropicalis [8] was more than 100 µg/mL each time.
With `CC[C@@H](C)[C@H]1C(=O)NCC(=O)N(C)[C@@H](C(C)C)C(=O)N[C@@H](Cc2ccc(OC)cc2)C(=O)N[C@@H](C)C(=O)N2CCCC[C@H]2C(=O)N(C)[C@@H](C(C)C)C(=O)N[C@@H](C(C)C)C(=O)N(C)[C@@H](CC(=O)O)C(=O)N(C)[C@@H]([C@@H](C)CC)C(=O)N1C`, the MIC (as a rule, the lowest concentration found to suppress growth) in assay [1] came to 25 µg/mL (≈ 22.2 µM); in the assay with Pichia kudriavzevii [2], 25 µg/mL (≈ 22.2 µM); against Pichia kudriavzevii [3], 50 µg/mL (≈ 44.4 µM); against Candida tropicalis [4] it was 6.25 µg/mL (≈ 5.55 µM); against Candida albicans [5] it was 6.25 µg/mL (≈ 5.55 µM); in assay [6], 6.25 µg/mL (≈ 5.55 µM). Further, the MIC was found to be 3.13 µg/mL (≈ 2.78 µM) against Candida albicans [7] and 25 µg/mL (≈ 22.2 µM) in the assay on Candida tropicalis [8].
As for `CC[C@@H](C)[C@H]1C(=O)NCC(=O)N(C)[C@@H](C(C)C)C(=O)N[C@@H](Cc2ccc(OC)cc2)C(=O)O[C@H](C)C(=O)N2CCCC[C@H]2C(=O)N(C)[C@@H](C(C)C)C(=O)N[C@@H](C(C)C)C(=O)N(C)[C@@H](CC(=O)NCCN(C)C)C(=O)N(C)[C@@H]([C@@H](C)CC)C(=O)N1C`, the MIC (in assay [1]; in the assay with Pichia kudriavzevii [2]; against Pichia kudriavzevii [3]; in the assay on Candida tropicalis [4]; in the assay with Candida albicans [5]; in assay [6]) was more than 100 µg/mL throughout. For the same molecule, the MIC against Candida albicans [7] and in the assay with Candida tropicalis [8] was more than 100 µg/mL each time.
For `CC[C@@H](C)[C@H]1C(=O)NCC(=O)N(C)[C@@H](C(C)C)C(=O)N[C@@H](Cc2ccc(OC)cc2)C(=O)O[C@H](C)C(=O)N2CCCC[C@H]2C(=O)N(C)[C@@H](C(C)C)C(=O)N[C@@H](C(C)C)C(=O)N(C)[C@@H](CCCl)C(=O)N(C)[C@@H]([C@@H](C)CC)C(=O)N1C`, the MIC (in assay [1]; against Pichia kudriavzevii [2]; in the assay with Pichia kudriavzevii [3]; against Candida tropicalis [4]; in the assay with Candida albicans [5]; in assay [6]) was more than 100 µg/mL in each case. Further, the MIC in the assay on Candida albicans [7] and with Candida tropicalis [8] was more than 100 µg/mL in each case.
For `CC[C@@H](C)[C@H]1C(=O)NCC(=O)N(C)[C@@H](C(C)C)C(=O)N[C@@H](Cc2ccc(OC)cc2)C(=O)O[C@H](C)C(=O)N2CCCC[C@H]2C(=O)N(C)[C@@H](C(C)C)C(=O)N[C@@H](C(C)C)C(=O)N(C)[C@@H](CCOC(=O)c2ccccc2C(=O)O)C(=O)N(C)[C@@H]([C@@H](C)CC)C(=O)N1C`, the MIC (in assay [1]; in the assay on Pichia kudriavzevii [2]; in the assay on Pichia kudriavzevii [3]; in the assay on Candida tropicalis [4]; in the assay with Candida albicans [5]; in assay [6]) was more than 100 µg/mL in each case. In addition, the MIC against Candida albicans [7] and in the assay with Candida tropicalis [8] was more than 100 µg/mL each time.
On to `CC[C@@H](C)[C@H]1C(=O)NCC(=O)N(C)[C@@H](C(C)C)C(=O)N[C@@H](Cc2ccc(OC)cc2)C(=O)O[C@H](C)C(=O)N2CCCC[C@H]2C(=O)N(C)[C@@H](C(C)C)C(=O)N[C@@H](C(C)C)C(=O)N(C)[C@@H](CCOC(C)=O)C(=O)N(C)[C@@H]([C@@H](C)CC)C(=O)N1C`, for which the MIC is more than 100 µg/mL in assay [1]; more than 100 µg/mL in the assay with Pichia kudriavzevii [2]; more than 100 µg/mL against Pichia kudriavzevii [3]; 100 µg/mL (≈ 86.6 µM) with Candida tropicalis [4]; 50 µg/mL (≈ 43.3 µM) with Candida albicans [5]; more than 100 µg/mL in assay [6]. The MIC was 12.5 µg/mL (≈ 10.8 µM) with Candida albicans [7] and more than 100 µg/mL against Candida tropicalis [8].
In the case of `CC[C@@H](C)[C@H]1C(=O)NCC(=O)N(C)[C@@H](C(C)C)C(=O)N[C@@H](Cc2ccc(OCc3ccc(Br)cc3)cc2)C(=O)O[C@H](C)C(=O)N2CCCC[C@H]2C(=O)N(C)[C@@H](C(C)C)C(=O)N[C@@H](C(C)C)C(=O)N(C)[C@@H](CC(=O)O)C(=O)N(C)[C@@H]([C@@H](C)CC)C(=O)N1C`, the MIC (in assay [1]; against Pichia kudriavzevii [2]; in the assay with Pichia kudriavzevii [3]; against Candida tropicalis [4]; in the assay on Candida albicans [5]; in assay [6]) was more than 100 µg/mL in each case. For the same molecule, the MIC in the assay with Candida albicans [7] and with Candida tropicalis [8] was more than 100 µg/mL each time.
Take `CC[C@@H](C)[C@H]1C(=O)NCC(=O)N(C)[C@@H](C(C)C)C(=O)N[C@@H](Cc2ccc(OC)cc2)C(=O)O[C@@H](C)C(=O)N2CCCC[C@H]2C(=O)N(C)[C@@H](C(C)C)C(=O)N[C@@H](C(C)C)C(=O)N(C)[C@@H](CC(=O)O)C(=O)N(C)[C@@H]([C@@H](C)CC)C(=O)N1C`: the MIC in assay [1] was 100 µg/mL (≈ 88.8 µM); against Pichia kudriavzevii [2], 25 µg/mL (≈ 22.2 µM); in the assay with Pichia kudriavzevii [3], 50 µg/mL (≈ 44.4 µM); against Candida tropicalis [4] it was 6.25 µg/mL (≈ 5.55 µM); against Candida albicans [5], 12.5 µg/mL (≈ 11.1 µM); in assay [6] it was 12.5 µg/mL (≈ 11.1 µM). The MIC against Candida albicans [7] came out at 3.13 µg/mL (≈ 2.78 µM); in the assay with Candida tropicalis [8], 25 µg/mL (≈ 22.2 µM).
On to `CC[C@@H](C)[C@H]1C(=O)NCC(=O)N(C)[C@@H](C(C)C)C(=O)N[C@@H](CC(=O)O)C(=O)O[C@H](C)C(=O)N2CCCC[C@H]2C(=O)N(C)[C@@H](C(C)C)C(=O)N[C@@H](C(C)C)C(=O)N(C)[C@@H](CC(=O)O)C(=O)N(C)[C@@H]([C@@H](C)CC)C(=O)N1C`, for which the MIC (in assay [1]; with Pichia kudriavzevii [2]; in the assay with Pichia kudriavzevii [3]; in the assay on Candida tropicalis [4]; against Candida albicans [5]; in assay [6]) was more than 100 µg/mL in each case. Further, the MIC is 100 µg/mL (≈ 94 µM) in the assay with Candida albicans [7] and more than 100 µg/mL in the assay with Candida tropicalis [8].
`CC[C@@H](C)[C@H]1C(=O)NCC(=O)N(C)[C@@H](C(C)C)C(=O)N[C@@H](Cc2ccc(OCC(=O)O)cc2)C(=O)O[C@H](C)C(=O)N2CCCC[C@H]2C(=O)N(C)[C@@H](C(C)C)C(=O)N[C@@H](C(C)C)C(=O)N(C)[C@@H](CC(=O)O)C(=O)N(C)[C@@H]([C@@H](C)CC)C(=O)N1C`: the minimal inhibitory concentration (MIC) in assay [1] is more than 100 µg/mL; in the assay with Pichia kudriavzevii [2], more than 100 µg/mL; against Pichia kudriavzevii [3] it was more than 100 µg/mL; against Candida tropicalis [4] it was 25 µg/mL (≈ 21.4 µM); in the assay on Candida albicans [5] it was 100 µg/mL (≈ 85.4 µM); in assay [6], 25 µg/mL (≈ 21.4 µM). Also, the MIC was 12.5 µg/mL (≈ 10.7 µM) in the assay on Candida albicans [7] and more than 100 µg/mL with Candida tropicalis [8].
In the case of `CC[C@@H](C)[C@H]1C(=O)NCC(=O)N(C)[C@@H](C(C)C)C(=O)N[C@@H](Cc2ccc(OC)cc2)C(=O)O[C@H](C)C(=O)N2CCCC[C@H]2C(=O)N(C)[C@@H](C(C)C)C(=O)N[C@@H](C(C)C)C(=O)N(C)[C@@H](CC(=O)Nc2ccc(Br)cc2)C(=O)N(C)[C@@H]([C@@H](C)CC)C(=O)N1C`, the minimum inhibitory concentration (MIC) (in assay [1]; against Pichia kudriavzevii [2]; with Pichia kudriavzevii [3]; in the assay with Candida tropicalis [4]; against Candida albicans [5]; in assay [6]) was more than 100 µg/mL in each case. Besides, the MIC in the assay with Candida albicans [7] and against Candida tropicalis [8] was more than 100 µg/mL throughout.
As for `CCCCCCCCOC(=O)C[C@H]1C(=O)N(C)[C@@H]([C@@H](C)CC)C(=O)N(C)[C@@H]([C@H](C)CC)C(=O)NCC(=O)N(C)[C@@H](C(C)C)C(=O)N[C@@H](Cc2ccc(OC)cc2)C(=O)O[C@H](C)C(=O)N2CCCC[C@H]2C(=O)N(C)[C@@H](C(C)C)C(=O)N[C@@H](C(C)C)C(=O)N1C`, the MIC (in assay [1]; with Pichia kudriavzevii [2]; in the assay on Pichia kudriavzevii [3]; against Candida tropicalis [4]; against Candida albicans [5]; in assay [6]) was more than 100 µg/mL in each case. Moreover, the MIC with Candida albicans [7] and against Candida tropicalis [8] was more than 100 µg/mL in each case.
`CC[C@@H](C)[C@H]1C(=O)NCC(=O)N(C)[C@@H](C(C)C)C(=O)N[C@@H](Cc2ccc(OC)cc2)C(=O)O[C@H](C)C(=O)N2CCCC[C@H]2C(=O)N(C)[C@@H](C(C)C)C(=O)N[C@@H](C(C)C)C(=O)N(C)[C@@H](CC(=O)OC(C)(C)C)C(=O)N(C)[C@@H]([C@@H](C)CC)C(=O)N1C`: the MIC (in assay [1]; in the assay with Pichia kudriavzevii [2]; against Pichia kudriavzevii [3]; against Candida tropicalis [4]; against Candida albicans [5]; in assay [6]) was more than 100 µg/mL throughout. The MIC in the assay on Candida albicans [7] and against Candida tropicalis [8] was more than 100 µg/mL in each case.
Take `CC[C@@H](C)[C@H]1C(=O)NCC(=O)N(C)[C@@H](C(C)C)C(=O)N[C@@H](Cc2ccc(OC)cc2)C(=O)N[C@H](C)C(=O)N2CCCC[C@H]2C(=O)N(C)[C@@H](C(C)C)C(=O)N[C@@H](C(C)C)C(=O)N(C)[C@@H](CC(=O)O)C(=O)N(C)[C@@H]([C@@H](C)CC)C(=O)N1C`: the MIC in assay [1] was more than 100 µg/mL; with Pichia kudriavzevii [2], more than 100 µg/mL; with Pichia kudriavzevii [3], more than 100 µg/mL; in the assay with Candida tropicalis [4], more than 100 µg/mL; against Candida albicans [5] it was 100 µg/mL (≈ 88.9 µM); in assay [6] it was more than 100 µg/mL. Moreover, the MIC against Candida albicans [7] was 25 µg/mL (≈ 22.2 µM); in the assay on Candida tropicalis [8], more than 100 µg/mL.
In the case of `CC[C@H](C)[C@H]1C(=O)NCC(=O)N(C)[C@@H](C(C)C)C(=O)N[C@@H](Cc2ccc(OC)cc2)C(=O)N[C@@H](C)C(=O)N[C@H](C)C(=O)N2CCCC[C@H]2C(=O)N(C)[C@@H](C(C)C)C(=O)N[C@@H](C(C)C)C(=O)N(C)[C@@H](CC(=O)OC(C)(C)C)C(=O)N(C)[C@@H]([C@@H](C)CC)C(=O)N1C`, the MIC (in the assay on Pichia kudriavzevii [2]; with Candida tropicalis [4]; in assay [6]; against Candida albicans [7]) was more than 100 µg/mL each time.
